We go through 42 molecules from ChEMBL document CHEMBL1140675, “Discovery of a novel class of benzazepinone Na(v)1.7 blockers: potential treatments for neuropathic pain” (Bioorg Med Chem Lett, 2007).

The IC50 is the concentration needed to halve the response being measured. By inhibition is commonly meant the share of the control response that was lost under treatment. What is called half-life is the time needed for the level to fall by half in the phase considered. Higher therefore signals slow decline. What is called Cmax is the peak of the concentration-time curve. One may read the bioavailability as dose-corrected exposure relative to a reference, in per cent. Read a high bioavailability as good availability.

In data set [1] the target is Sodium channel protein type 9 subunit alpha (Homo sapiens, UniProt Q15858). In words: Blockade of human Nav1.7 by FRET assay. The procedure, abridged: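 Functional membrane-potential assay of channel block on human Nav1.7; read-out is FRET between two membrane-associated dyes; IC50 in nM.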
In a further data set the target is hERG (KCNH2) (Homo sapiens, UniProt Q12809). Description: Displacement of [35S]-MK0499 from human ERG receptor expressed in HEK293 cells at 10 uM. It is filed as cell-based. The settings on record: HEK293 cells expressing human ERG, probe [35S]-MK0499. The procedure, abridged: (§1)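 Binding assay measuring displacement of radiolabelled ligand (35S-MK-0499 for hERG; 3H-diltiazem for Cav1.2); % inhibition at 10 µM test compound.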
hERG (KCNH2), sequence (Q12809 whole entry): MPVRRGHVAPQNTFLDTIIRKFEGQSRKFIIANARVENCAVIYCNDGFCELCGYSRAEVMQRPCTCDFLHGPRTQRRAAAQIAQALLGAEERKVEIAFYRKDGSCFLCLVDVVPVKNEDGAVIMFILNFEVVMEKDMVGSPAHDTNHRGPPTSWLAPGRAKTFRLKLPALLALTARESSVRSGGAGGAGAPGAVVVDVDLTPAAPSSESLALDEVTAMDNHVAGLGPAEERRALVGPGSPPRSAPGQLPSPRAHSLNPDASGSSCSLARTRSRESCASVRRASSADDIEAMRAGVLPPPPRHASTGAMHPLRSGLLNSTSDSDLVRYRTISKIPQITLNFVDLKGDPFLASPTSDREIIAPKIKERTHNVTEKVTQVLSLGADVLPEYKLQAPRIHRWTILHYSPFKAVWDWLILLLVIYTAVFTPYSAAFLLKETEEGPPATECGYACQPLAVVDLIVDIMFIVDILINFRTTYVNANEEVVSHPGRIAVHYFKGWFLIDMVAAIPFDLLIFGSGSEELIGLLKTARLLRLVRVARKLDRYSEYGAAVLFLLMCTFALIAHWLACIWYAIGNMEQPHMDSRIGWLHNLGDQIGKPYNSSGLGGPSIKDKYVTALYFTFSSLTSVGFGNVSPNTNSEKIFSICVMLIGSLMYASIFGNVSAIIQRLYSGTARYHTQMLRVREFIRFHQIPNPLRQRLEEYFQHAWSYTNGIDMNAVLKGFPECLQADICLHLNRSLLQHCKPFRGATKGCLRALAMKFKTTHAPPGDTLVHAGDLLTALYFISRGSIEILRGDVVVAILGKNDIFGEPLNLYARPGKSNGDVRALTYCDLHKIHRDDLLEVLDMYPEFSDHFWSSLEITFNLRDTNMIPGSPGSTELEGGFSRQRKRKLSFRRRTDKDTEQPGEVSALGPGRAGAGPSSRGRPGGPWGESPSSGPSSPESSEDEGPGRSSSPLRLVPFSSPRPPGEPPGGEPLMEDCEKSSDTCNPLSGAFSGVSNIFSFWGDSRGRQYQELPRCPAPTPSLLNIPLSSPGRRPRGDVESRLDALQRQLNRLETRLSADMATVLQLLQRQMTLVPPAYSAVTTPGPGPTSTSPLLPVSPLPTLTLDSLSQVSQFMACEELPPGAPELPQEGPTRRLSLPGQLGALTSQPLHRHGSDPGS
In general terms: Loss of bound radioactivity is the signal in a displacement assay; it reports binding, not function.

Data set [2] addresses Cav1.2 (L-type calcium channel subunit alpha-1C) (Homo sapiens, UniProt Q13936). Description: Displacement of [3H]diltiazem from human Cav1.2 expressed in HEK293 cells at 10 uM. It is filed as cell-based. The settings on record: HEK293 cells expressing human Cav1.2, probe [3H]diltiazem. In short, it runs like this: as §1
Data set [3] is described as follows: Plasma clearance in rat at 1.0 mg/kg, iv or 3.0 mg/kg, po. It is filed as ADME, organism-based.
A short description of data set [4]: Half life in rat at 1.0 mg/kg, iv or 3.0 mg/kg, po. The data set is classed as ADME, organism-based. As to conditions: in vivo.
Data set [5] in a line: Cmax in rat at 1.0 mg/kg, iv or 3.0 mg/kg, po. The data set is classed as ADME, organism-based. The settings on record: in vivo.
A short description of data set [6]: Bioavailability in rat at 3.0 mg/kg, po. The settings on record: in vivo. It is filed as ADME, organism-based.
Data set [7] has as its target Voltage-dependent L-type calcium channel subunit alpha-1C (Homo sapiens, UniProt Q13936). In words: Displacement of [3H]diltiazem from human Cav1.2 expressed in HEK293 cells. The data set is classed as cell-based. In short, it runs like this: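 Cav1.2 binding assay measuring displacement of 3H-diltiazem.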

Cav1.2 (L-type calcium channel subunit alpha-1C), sequence (Q13936 whole entry): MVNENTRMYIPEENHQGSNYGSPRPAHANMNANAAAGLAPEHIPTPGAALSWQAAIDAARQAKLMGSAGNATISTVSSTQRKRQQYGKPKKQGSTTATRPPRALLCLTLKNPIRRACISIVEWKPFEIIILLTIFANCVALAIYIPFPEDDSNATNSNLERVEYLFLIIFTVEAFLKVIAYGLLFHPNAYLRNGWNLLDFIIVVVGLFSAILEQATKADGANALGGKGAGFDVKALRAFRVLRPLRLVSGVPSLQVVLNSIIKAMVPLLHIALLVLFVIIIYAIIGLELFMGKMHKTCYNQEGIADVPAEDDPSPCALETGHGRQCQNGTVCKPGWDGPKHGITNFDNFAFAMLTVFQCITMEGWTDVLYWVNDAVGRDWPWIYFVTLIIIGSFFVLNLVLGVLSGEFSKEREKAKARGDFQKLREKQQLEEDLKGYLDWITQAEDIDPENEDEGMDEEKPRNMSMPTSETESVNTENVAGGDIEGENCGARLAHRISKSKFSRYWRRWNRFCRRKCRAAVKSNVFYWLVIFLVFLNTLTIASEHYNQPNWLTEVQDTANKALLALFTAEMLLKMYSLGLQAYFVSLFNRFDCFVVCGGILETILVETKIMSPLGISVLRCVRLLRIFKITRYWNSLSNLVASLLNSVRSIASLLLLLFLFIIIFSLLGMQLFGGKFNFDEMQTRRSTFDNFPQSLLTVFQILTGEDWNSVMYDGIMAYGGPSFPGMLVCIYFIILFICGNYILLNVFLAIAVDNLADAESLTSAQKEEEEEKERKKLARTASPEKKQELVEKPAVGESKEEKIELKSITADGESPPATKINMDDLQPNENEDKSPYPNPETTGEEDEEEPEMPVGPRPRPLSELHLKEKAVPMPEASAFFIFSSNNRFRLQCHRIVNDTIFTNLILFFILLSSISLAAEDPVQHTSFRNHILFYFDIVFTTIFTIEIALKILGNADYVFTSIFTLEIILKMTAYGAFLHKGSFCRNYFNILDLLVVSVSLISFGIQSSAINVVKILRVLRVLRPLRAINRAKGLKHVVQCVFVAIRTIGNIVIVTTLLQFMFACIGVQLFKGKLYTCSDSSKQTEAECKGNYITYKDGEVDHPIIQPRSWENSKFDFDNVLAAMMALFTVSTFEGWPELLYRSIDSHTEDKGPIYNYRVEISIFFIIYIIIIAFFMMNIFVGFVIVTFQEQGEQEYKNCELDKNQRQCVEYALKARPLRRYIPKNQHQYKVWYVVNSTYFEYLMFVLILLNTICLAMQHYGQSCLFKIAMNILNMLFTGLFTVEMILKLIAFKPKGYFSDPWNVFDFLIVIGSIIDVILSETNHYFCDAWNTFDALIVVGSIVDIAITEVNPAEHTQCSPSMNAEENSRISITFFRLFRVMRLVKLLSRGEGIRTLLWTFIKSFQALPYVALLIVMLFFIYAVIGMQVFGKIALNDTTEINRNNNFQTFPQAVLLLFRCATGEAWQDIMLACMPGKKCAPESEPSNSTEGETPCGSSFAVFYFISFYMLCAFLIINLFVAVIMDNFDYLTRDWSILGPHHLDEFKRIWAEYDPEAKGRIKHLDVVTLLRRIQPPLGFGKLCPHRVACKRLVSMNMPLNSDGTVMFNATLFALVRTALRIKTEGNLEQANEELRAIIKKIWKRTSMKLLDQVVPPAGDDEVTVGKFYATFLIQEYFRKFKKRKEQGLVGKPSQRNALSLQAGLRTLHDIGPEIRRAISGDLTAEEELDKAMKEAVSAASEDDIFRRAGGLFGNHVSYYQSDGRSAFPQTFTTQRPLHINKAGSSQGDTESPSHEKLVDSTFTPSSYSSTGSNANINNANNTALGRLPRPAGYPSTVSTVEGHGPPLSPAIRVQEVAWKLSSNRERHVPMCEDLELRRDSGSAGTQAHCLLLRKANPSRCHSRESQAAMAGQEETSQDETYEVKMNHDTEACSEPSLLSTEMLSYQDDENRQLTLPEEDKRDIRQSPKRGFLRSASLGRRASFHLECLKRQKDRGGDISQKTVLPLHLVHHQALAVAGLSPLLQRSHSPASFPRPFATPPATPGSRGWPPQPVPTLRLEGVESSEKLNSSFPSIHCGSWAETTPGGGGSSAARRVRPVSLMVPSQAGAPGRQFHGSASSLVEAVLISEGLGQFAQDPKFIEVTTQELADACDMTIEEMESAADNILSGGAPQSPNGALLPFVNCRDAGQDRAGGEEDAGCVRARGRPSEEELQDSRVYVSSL
Voltage-dependent L-type calcium channel subunit alpha-1C, sequence (Q13936 whole entry): as above

In turn, `CC(C)S(=O)(=O)N[C@H](Cc1ccccc1)C(=O)N[C@@H]1N=C(c2ccccc2)c2ccccc2N(C)C1=O` had an IC50 in data set [1] greater than 1000 nM.
For the molecule `CC(C)N1C(=O)[C@H](NC(=O)[C@@H](Cc2cccc(F)c2)NC(=O)OC(C)(C)C)CCc2ccccc21`, inhibition in data set [1] was half-maximal at 9 nM (IC50). Moreover, the figures for the inhibition at 10 µM (on hERG (KCNH2); in data set [2]) were 8% and 0%, respectively.
In the case of `CC(C)N1C(=O)[C@H](NC(=O)[C@@H](Cc2ccccc2C(F)(F)F)NC(=O)OC(C)(C)C)CCc2ccccc21`, in data set [1], the IC50 came to 137 nM. The clearance in data set [3] turned out to be 50 mL/min/kg. The half-life in data set [4] is 2.1 h. This molecule registered a Cmax in data set [5] of 300 nM. Also, 10 µM produced 34% inhibition at hERG (KCNH2). Further, the bioavailability in data set [6] came out at 35%.
As to `CC(C)(C)OC(=O)N[C@@H](CN[C@@H]1CCc2ccccc2N(CC(F)(F)F)C1=O)Cc1ccccc1`, in data set [1], half-maximal inhibition (IC50) required 885 nM. This molecule also returned an inhibition at 10 µM on hERG (KCNH2) of 79%.
Molecule `CN1C(=O)[C@H](NC(=O)[C@@H](Cc2ccccc2)N(C)C(=O)OC(C)(C)C)N=C(c2ccccc2)c2ccccc21` returned an IC50 in data set [1] greater than 1000 nM.
`CN1C(=O)[C@H](NC(=O)[C@@H](Cc2ccccc2)NC(=O)C(C)(C)C)N=C(c2ccccc2)c2ccccc21` had an IC50 in data set [1] of 380 nM.
Molecule `CN1C(=O)[C@H](NC(=O)[C@@H](Cc2ccccc2)NC(=O)C23CC4CC(CC(C4)C2)C3)N=C(c2ccccc2)c2ccccc21` came in with a 50% inhibitory concentration (IC50) in data set [1] of 420 nM.
In turn, `CN1C(=O)[C@H](NC(=O)[C@@H](Cc2ccccc2F)NC(=O)OC(C)(C)C)N=C(c2ccccc2)c2ccccc21` gave an IC50 in data set [1] of 87 nM.
In data set [1], `CC(C)N1C(=O)[C@H](NC(=O)[C@@H](Cc2cccc(C(F)(F)F)c2)NC(=O)OC(C)(C)C)CCc2ccccc21` displayed an IC50 of 295 nM. Also, the inhibition at 10 µM at hERG (KCNH2) was determined as 15%; in data set [2], 19%.
With `CN1C(=O)[C@H](NC(=O)[C@@H](Cc2cccnc2)NC(=O)OC(C)(C)C)N=C(c2ccccc2)c2ccccc21`, in data set [1], the IC50 is 978 nM.
Still for that read-out and setting: the result for `CN1C(=O)[C@H](NC(=O)[C@@H](Cc2ccccc2)NS(=O)(=O)c2ccccc2)N=C(c2ccccc2)c2ccccc21` reads greater than 1000 nM.
The molecule `CC(C)N1C(=O)[C@H](NC(=O)[C@@H](Cc2ccccc2F)NC(=O)OC(C)(C)C)CCc2ccccc21` displayed an IC50 in data set [1] of 44 nM. Further, the clearance in data set [3] amounted to 41 mL/min/kg. In addition, the half-life in data set [4] is 1.5 h. This molecule displayed a Cmax in data set [5] of 100 nM. The figures for the inhibition at 10 µM (on hERG (KCNH2); in data set [2]) were 8% and 11%, respectively. Besides, in data set [6], the bioavailability was 14%.
For the molecule `CC(C)N1C(=O)[C@H](NC(=O)[C@@H](Cc2cc(F)ccc2F)NC(=O)OC(C)(C)C)CCc2ccccc21`, in data set [1], it took 23 nM to reach half-maximal inhibition (IC50). For the same molecule, the inhibition at 10 µM at hERG (KCNH2) was found to be 6%; in data set [2] it was 24%.
Molecule `CN1C(=O)[C@H](NC(=O)[C@@H](Cc2ccc(F)cc2)NC(=O)OC(C)(C)C)N=C(c2ccccc2)c2ccccc21` registered an IC50 in data set [1] of 71 nM.
On the same count and under the same terms, the result for `C[C@@H](NC(=O)OC(C)(C)C)C(=O)N[C@@H]1N=C(c2ccccc2)c2ccccc2N(C)C1=O` reads greater than 1000 nM; that for `CC(C)N1C(=O)[C@H](NC(=O)[C@@H](Cc2ccc(C(F)(F)F)cc2)NC(=O)OC(C)(C)C)CCc2ccccc21`, greater than 1000 nM.
The molecule `CC(C)N1C(=O)[C@H](NC(=O)[C@@H](Cc2c(F)cccc2C(F)(F)F)NC(=O)OC(C)(C)C)CCc2ccccc21` returned an IC50 in data set [1] of 32 nM. Moreover, in data set [3], the clearance came out at 32 mL/min/kg. The half-life in data set [4] is 2.5 h. The Cmax in data set [5] was found to be 330 nM. The values for the inhibition at 10 µM (on hERG (KCNH2); in data set [2]) were 43% and 81%, respectively. Moreover, in data set [6], the bioavailability worked out at 28%.
In data set [1], `CC(C)N1C(=O)[C@H](NC(=O)[C@@H](Cc2cccc(F)c2C(F)(F)F)NC(=O)OC(C)(C)C)CCc2ccccc21` displayed an IC50 of 65 nM. For the same molecule, the inhibition at 10 µM was determined as 39% at hERG (KCNH2) and 87% in data set [2].
With `CN1C(=O)[C@H](NC(=O)[C@@H](Cc2ccccc2)NS(C)(=O)=O)N=C(c2ccccc2)c2ccccc21`, in data set [1], the IC50 was greater than 1000 nM.
Turning to `CC(C)(C)OC(=O)N[C@H](Cc1ccccc1)C(=O)N[C@@H]1CCc2ccccc2N(CC2CC2)C1=O`, in data set [1], the IC50 stood at 78 nM. This molecule had an inhibition at 10 µM at hERG (KCNH2) of 15%.
Taken in the same sequence, the figures for `CC(C)(C)OC(=O)N[C@H](Cc1ccccc1)C(=O)N[C@@H]1CCc2ccccc2N(CC(F)(F)F)C1=O` were 150 nM and 16%.
In the case of `CN1C(=O)[C@H](NC(=O)[C@@H](Cc2ccccc2)NC(=O)OC(C)(C)C)CCc2ccccc21`, in data set [1], the IC50 is 192 nM.
In turn, `CN1C(=O)[C@H](NC(=O)[C@H](N)Cc2ccccc2)N=C(c2ccccc2)c2ccccc21` displayed an IC50 in data set [1] greater than 1000 nM.
`CN1C[C@H](NC(=O)[C@@H](Cc2ccccc2)NC(=O)OC(C)(C)C)CCc2ccccc21` showed an IC50 in data set [1] greater than 1000 nM. On hERG (KCNH2), testing at 10 µM gave an inhibition of 28%.
In data set [1], `CC(C)N1C(=O)[C@H](NC(=O)[C@@H](Cc2c(F)cccc2F)NC(=O)OC(C)(C)C)CCc2ccccc21` returned an IC50 of 14 nM. In addition, the inhibition at 10 µM amounted to 4% on hERG (KCNH2) and 36% in data set [2].
As for `CN1C(=O)[C@H](NC(=O)[C@@H](Cc2ccccc2)NC(=O)C2CC2)N=C(c2ccccc2)c2ccccc21`, the IC50 in data set [1] is greater than 1000 nM.
On the same count and under the same terms, to `CN1C(=O)[C@H](NC(=O)CCc2ccccc2)N=C(c2ccccc2)c2ccccc21` belongs greater than 1000 nM.
On the same count and under the same terms, to `CN1C(=O)[C@H](NC(=O)[C@@H](Cc2ccccc2)NC(=O)OCc2ccccc2)N=C(c2ccccc2)c2ccccc21` belongs 150 nM; to `COC(=O)N[C@H](Cc1ccccc1)C(=O)N[C@@H]1N=C(c2ccccc2)c2ccccc2N(C)C1=O`, greater than 1000 nM.
Take `CC(C)N1C(=O)[C@@H](NC(=O)[C@@H](Cc2ccccc2OC(F)(F)F)NC(=O)OC(C)(C)C)CCc2ccccc21`: the IC50 in data set [1] stood at 32 nM; in data set [7], 1730 nM. Further, in data set [3], the clearance came to 55 mL/min/kg. The same molecule gave a half-life in data set [4] of 2.1 h. In data set [5], this molecule showed a Cmax of 140 nM. Testing at 10 µM at hERG (KCNH2) gave an inhibition of 20%. In data set [6], this molecule registered a bioavailability of 15%.
With `CN1C(=O)[C@H](NC(=O)[C@@H](CCc2ccccc2)NC(=O)OC(C)(C)C)N=C(c2ccccc2)c2ccccc21`, half-maximal inhibition in data set [1] (IC50) required 238 nM.
With `CC(C)N1C(=O)[C@H](NC(=O)[C@H](Cc2ccccc2OC(F)(F)F)NC(=O)OC(C)(C)C)CCc2ccccc21`, in data set [1], the IC50 came out at 214 nM. For the same molecule, at hERG (KCNH2), at 10 µM the inhibition was 0%.
With `CN1C(=O)[C@H](NC(=O)[C@H](NC(=O)OC(C)(C)C)c2ccccc2)N=C(c2ccccc2)c2ccccc21`, the half-inhibitory concentration (IC50) in data set [1] was determined as 375 nM.
Regarding `CC(C)N1C(=O)[C@H](NC(=O)[C@@H](Cc2ccc(F)cc2)NC(=O)OC(C)(C)C)CCc2ccccc21`, the IC50 in data set [1] amounted to 98 nM. Also, the inhibition at 10 µM (on hERG (KCNH2); in data set [2]) was 0% throughout.
The molecule `CC(C)(C)OC(=O)N[C@H](Cc1ccccc1)C(=O)N[C@@H]1CCc2ccccc2N(CC(F)(F)F)C1` came in with an IC50 in data set [1] of 145 nM. On hERG (KCNH2), the inhibition at 10 µM was determined as 40%.
For the molecule `CN1C(=O)[C@H](NC(=O)[C@@H](Cc2cnc[nH]2)NC(=O)OC(C)(C)C)N=C(c2ccccc2)c2ccccc21`, in data set [1], the IC50 was greater than 1000 nM.
The same measure, in the same setting: the result for `CN1CCCC[C@@H](NC(=O)[C@@H](Cc2ccccc2)NC(=O)OC(C)(C)C)C1=O` reads greater than 1000 nM; that for `CN1C(=O)[C@H](NC(=O)[C@@H](CC2CCCCC2)NC(=O)OC(C)(C)C)N=C(c2ccccc2)c2ccccc21`, greater than 1000 nM.
`CC(C)N1C(=O)[C@H](NC(=O)[C@@H](Cc2ccccc2)NC(=O)OC(C)(C)C)CCc2ccccc21`: 45 nM corresponded to half-maximal inhibition in data set [1] (IC50). Moreover, the inhibition at 10 µM at hERG (KCNH2) is 6%.
Take `CN1C(=O)[C@H](NC(=O)[C@@H](Cc2ccccc2)NCCC(C)(C)C)N=C(c2ccccc2)c2ccccc21`: in data set [1], the IC50 was greater than 1000 nM.
Same read-out and setting: the result for `CN1C(=O)[C@H](NC(=O)[C@@H](Cc2ccccc2)NC(=O)OC(C)(C)C)N=C(c2ccccc2)c2ccccc21` reads 125 nM.
With `CN1C(=O)[C@H](NC(=O)[C@@H](Cc2cscn2)NC(=O)OC(C)(C)C)N=C(c2ccccc2)c2ccccc21`, half-maximal inhibition in data set [1] (IC50) was put at 684 nM.
